Assay results reported in ChEMBL document CHEMBL1156133, “Losartan-antioxidant hybrids: novel molecules for the prevention of hypertension-induced cardiovascular damage” (J Med Chem, 2009).
Active and inactive are the calls of the source. The calls are words filed in the database; no cut-off is given here.

Key:
Rattus norvegicus [1] = assay: Antihypertensive activity in Wistar rat assessed as change in blood triglyceride level at 10 mg/kg/day, po measured after 8 weeks in presence of losartan; format: functional
Method in brief: (§1)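 Two-month-old male Wistar rats given L-NAME in drinking water (20 mg/kg/day) for 8 weeks; from week 4, test treatments also in drinking water daily (12.00-18.00 h). Sacrificed under halothane anesthesia at 8 weeks; serum biochemical parameters measured by automatic analyzer. Mean ± SEM of 10 rats; nonparametric statistics.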

Rattus norvegicus [2] = assay: Antihypertensive activity in Wistar rat assessed as decrease in L-NAME-induced HNE-lysine accumulation in vessel walls at 10 mg/kg/day, po for 4 weeks in presence of losartan; format: functional, organism-based
Method in brief: (§2)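 Male Wistar rats on L-NAME in drinking water (20 mg/kg/day) for 8 weeks, treatments in drinking water for the last 4 weeks. Thoracic aorta lysates run on SDS-PAGE and Western blotted for collagen type I, fibronectin or HNE-lysine, with β-tubulin as loading control; ECL detection, densitometry. Expressed as percent of basal; mean ± SEM of 10 experiments.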

Rattus norvegicus [3] = assay: Antihypertensive activity in Wistar rat assessed as change in blood AST level at 10 mg/kg/day, po measured after 8 weeks in presence of losartan; format: functional
Rattus norvegicus [4] = assay: Antihypertensive activity in Wistar rat assessed as change in blood triglyceride level at 10 mg/kg/day, po measured after 8 weeks; format: functional; method in brief: as §1
Rattus norvegicus [5] = assay: Antihypertensive activity in Wistar rat assessed as change in blood glucose level at 10 mg/kg/day, po measured after 8 weeks; format: functional; method in brief: as §1
Rattus norvegicus [6] = assay: Antihypertensive activity in Wistar rat assessed as change in blood LDH level at 10 mg/kg/day, po measured after 8 weeks in presence of losartan; format: functional
Rattus norvegicus [7] = assay: Antihypertensive activity in Wistar rat assessed as change in blood […] level at 10 mg/kg/day, po measured after 8 weeks in presence of losartan; format: functional
Rattus norvegicus [8] = assay: Antihypertensive activity in Wistar rat assessed as decrease in L-NAME-induced collagen 1 level in vessel walls at 10 mg/kg/day, po for 4 weeks in presence of losartan; format: functional, organism-based; method in brief: as §2
Rattus norvegicus [9] = assay: Antihypertensive activity in Wistar rat assessed as change in blood AST level at 10 mg/kg/day, po measured after 8 weeks; format: functional
Rattus norvegicus [10] = assay: Antihypertensive activity in Wistar rat assessed as change in blood cholesterol level at 10 mg/kg/day, po measured after 8 weeks; format: functional
Rattus norvegicus [11] = assay: Antihypertensive activity in Wistar rat assessed as change in blood creatinine level at 10 mg/kg/day, po measured after 8 weeks; format: functional; method in brief: as §1
Rattus norvegicus [12] = assay: Antihypertensive activity in Wistar rat assessed as change in blood creatinine level at 10 mg/kg/day, po measured after 8 weeks in presence of losartan; format: functional; method in brief: as §1
Rattus norvegicus [13] = assay: Antihypertensive activity in Wistar rat assessed as change in blood cholesterol level at 10 mg/kg/day, po measured after 8 weeks in presence of losartan; format: functional
Rattus norvegicus [14] = assay: Plasma concentration in po dosed Wistar rat assessed as EXP-3174 level after 4 weeks in presence of losartan; format: ADME, organism-based; details: in vivo, 672 h
Method in brief: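 Separate groups of Wistar rats dosed in drinking water for 4 weeks (n = 4-6 per group), then sacrificed and plasma analyzed by HPLC-MS/MS (triple quadrupole, electrospray), isocratic MeOH/water with 0.1% formic acid, 40 °C. Two plasma samples per animal; mean ± SEM.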

Rattus norvegicus [15] = assay: Antihypertensive activity in Wistar rat assessed as change in blood ALT level at 10 mg/kg/day, po measured after 8 weeks in presence of losartan; format: functional
Rattus norvegicus [16] = assay: Antihypertensive activity in Wistar rat assessed as decrease in L-NAME-induced fibronectin content in vessel walls at 10 mg/kg/day, po for 4 weeks in presence of losartan; format: functional, organism-based; method in brief: as §2
Rattus norvegicus [17] = assay: Antihypertensive activity in Wistar rat assessed as change in blood Na+ level at 10 mg/kg/day, po measured after 8 weeks; format: functional
Rattus norvegicus [18] = assay: Antihypertensive activity in Wistar rat assessed as change in blood LDH level at 10 mg/kg/day, po measured after 8 weeks; format: functional
Rattus norvegicus [19] = assay: Antihypertensive activity in Wistar rat assessed as change in blood ALT level at 10 mg/kg/day, po measured after 8 weeks; format: functional
Rattus norvegicus [20] = assay: Antihypertensive activity in Wistar rat assessed as change in blood glucose level at 10 mg/kg/day, po measured after 8 weeks in presence of losartan; format: functional; method in brief: as §1
Rattus norvegicus [21] = assay: Antihypertensive activity in Wistar rat assessed as change in blood urea level at 10 mg/kg/day, po measured after 8 weeks in presence of losartan; format: functional; method in brief: as §1
Rattus norvegicus [22] = assay: Antihypertensive activity in Wistar rat assessed as change in blood protein level at 10 mg/kg/day, po measured after 8 weeks; format: functional; method in brief: as §1
Rattus norvegicus [23] = assay: Antihypertensive activity in Wistar rat assessed as change in blood Na+ level at 10 mg/kg/day, po measured after 8 weeks in presence of losartan; format: functional
Rattus norvegicus [24] = assay: Antihypertensive activity in Wistar rat assessed as change in blood urea level at 10 mg/kg/day, po measured after 8 weeks; format: functional; method in brief: as §1
Rattus norvegicus [25] = assay: Antihypertensive activity in Wistar rat assessed as change in blood calcium level at 10 mg/kg/day, po measured after 8 weeks in presence of losartan; format: functional
Rattus norvegicus [26] = assay: Antihypertensive activity in Wistar rat assessed as change in blood calcium level at 10 mg/kg/day, po measured after 8 weeks; format: functional
Rattus norvegicus [27] = assay: Antihypertensive activity in Wistar rat assessed as change in blood protein level at 10 mg/kg/day, po measured after 8 weeks in presence of losartan; format: functional; method in brief: as §1
Rattus norvegicus [28] = assay: Antihypertensive activity in Wistar rat assessed as change in blood […] level at 10 mg/kg/day, po measured after 8 weeks; format: functional

Question: With O=C(O)CCc1ccc(O)c(O)c1 [DIHYDROCAFFEIC ACID] as the compound, how does the Activity (Rattus norvegicus [1]) read?
Answer: 69 mg/dL

Question: And the Activity (Rattus norvegicus [2])?
Answer: Active

Question: And the Activity (Rattus norvegicus [3])?
Answer: 93 IU/L

Question: And the Activity (Rattus norvegicus [4])?
Answer: 70 mg/dL

Question: What about the Activity (Rattus norvegicus [5]) of the same compound?
Answer: 170 mg/dL

Question: What about the Activity (Rattus norvegicus [6]) of the same compound?
Answer: 610 IU/L

Question: What about the Activity (Rattus norvegicus [7]) of the same compound?
Answer: 4.2 mmol/L

Question: And the Activity (Rattus norvegicus [8])?
Answer: Active

Question: And the Activity (Rattus norvegicus [9])?
Answer: 77 IU/L

Question: And the Activity (Rattus norvegicus [10])?
Answer: 58 mg/dL

Question: And the Activity (Rattus norvegicus [11])?
Answer: 0.47 mg/dL

Question: What about the Activity (Rattus norvegicus [12]) of the same compound?
Answer: 0.44 mg/dL

Question: What about the Activity (Rattus norvegicus [13]) of the same compound?
Answer: 54 mg/dL

Question: What about the concentration (Rattus norvegicus [14]) of the same compound?
Answer: 0.0194 µM

Question: What about the Activity (Rattus norvegicus [15]) of the same compound?
Answer: 22 IU/L

Question: And the Activity (Rattus norvegicus [16])?
Answer: Active

Question: And the Activity (Rattus norvegicus [17])?
Answer: 148 mmol/L

Question: What about the Activity (Rattus norvegicus [18]) of the same compound?
Answer: 591 IU/L

Question: What about the Activity (Rattus norvegicus [19]) of the same compound?
Answer: 24 IU/L

Question: And the Activity (Rattus norvegicus [20])?
Answer: 168 mg/dL

Question: What about the Activity (Rattus norvegicus [21]) of the same compound?
Answer: 24 mg/dL

Question: And the Activity (Rattus norvegicus [22])?
Answer: 5.2 g/dL

Question: What about the Activity (Rattus norvegicus [23]) of the same compound?
Answer: 148 mmol/L

Question: What about the Activity (Rattus norvegicus [24]) of the same compound?
Answer: 27 mg/dL

Question: And the Activity (Rattus norvegicus [25])?
Answer: 8.5 mg/dL

Question: What about the Activity (Rattus norvegicus [26]) of the same compound?
Answer: 8.8 mg/dL

Question: And the Activity (Rattus norvegicus [27])?
Answer: 4 g/dL

Question: What about the Activity (Rattus norvegicus [28]) of the same compound?
Answer: 4.1 mmol/L
